Data taken from paper PMC5600879 (Journal of computer-aided molecular design, 2014).

Key:
Type in all cases: cell-based, human
[1] = Raji cell viability by Trypan Blue staining; settings: human, Raji cells
In short: (§1)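 Raji cells incubated 48 h at 37 °C in RPMI-1640 with 10 % FCS, n-butyric acid (4 mmol), TPA (32 pmol), and test compound at 0.32, 3.2, 16 or 32 nmol (10- to 1,000-fold of TPA). Viability was scored by Trypan Blue staining, and viability above 60 % was required to count as non-cytotoxic. Each concentration was run three times and averaged.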

[2] = tested on: TPA-induced EBV-EA expression in Raji cells; assay: EBV-EA activation assay; settings: for LogCurvP: log10 transformed response fingerprint (CurveP) of the four-dose EBV-EA data; for Exp. Act.: class from experimental LogCurvP, threshold 1.25
[3] = tested on: Raji cells; assay: Raji cell viability by Trypan Blue staining; settings: value in parentheses at 32 (1,000-fold of TPA); Trypan Blue staining
In short: as §1

Compound | viability at 48 h, 32 nmol [1] [%] | LogCurvP [2] | Exp. Act. [2] | EBV-EA inhibition potency, comparison in words [2] | viability percentages of Raji cells [3] [%]
COc1cccc(CN(C)C(=O)/C=C/c2cccc(O)c2)c1 [Compound 1, (E)-3-(3-hydroxyphenyl)-N-(3-methoxybenzyl)-N-methylacrylamide] | > 60 | 1.04 | – | – | –
CN(Cc1cccc(O)c1)C(=O)/C=C/c1cccc(O)c1 [Compound 2, (E)-N-(3-hydroxybenzyl)-3-(3-hydroxyphenyl)-N-methylacrylamide] | > 60 | 1.04 | Marginal active (active/marginally active threshold at LogCurvP = 1.25) | – | –
COc1cccc(/C=C/C(=O)NCc2cccc(OC)c2)c1 [Compound 3, (E)-N-(3-methoxybenzyl)-3-(3-methoxyphenyl)acrylamide] | > 60 | 1.04 | Marginal active (active/marginally active threshold at LogCurvP = 1.25) | – | –
O=C(/C=C/c1cccc(O)c1)NCc1cccc(O)c1 [Compound 4, (E)-N-(3-hydroxybenzyl)-3-(3-hydroxyphenyl)acrylamide] | > 60 | 1.04 | Marginal active (active/marginally active threshold at LogCurvP = 1.25) | – | –
COc1ccc(O)c(C(=O)/C=C/c2cccc(OC)c2OC)c1 [Compound 5, (E)-3-(2,3-dimethoxyphenyl)-1-(2-hydroxy-5-methoxyphenyl)prop-2-en-1-one] | > 60 | 1.43 | Active | – | –
COc1ccc2c(c1)C(=O)CC(c1cccc(O)c1O)O2 (stereo not shown) [Compound 6, 2-(2,3-dihydroxyphenyl)-6-methoxychroman-4-one] | > 60 | 1.43 | Active | – | –
O=C(/C=C/c1cccc(O)c1O)c1cc(O)ccc1O [Compound 7, (E)-3-(2,3-dihydroxyphenyl)-1-(2,5-dihydroxyphenyl)prop-2-en-1-one] | > 60 | 1.43 | Active | less potent than its ring-closed analog 9 | –
COc1ccc2oc(-c3ccc(OC)c(OC)c3)cc(=O)c2c1 [Compound 8, 2-(3,4-dimethoxyphenyl)-6-methoxy-4H-chromen-4-one] | > 60 | 1.43 | Active | – | –
O=c1cc(-c2ccc(O)c(O)c2)oc2ccc(O)cc12 [Compound 9, 2-(3,4-dihydroxyphenyl)-6-hydroxy-4H-chromen-4-one] | > 60 | 1.43 | Active | most potent analog among the tested compounds | –
COc1ccc2oc(-c3ccc(O)c(OC)c3)cc(=O)c2c1 [Compound 10, 2-(4-hydroxy-3-methoxyphenyl)-6-methoxy-4H-chromen-4-one] | > 60 | 1.43 | Active | – | –
COc1ccc2oc(-c3ccc(O)c(O)c3)cc(=O)c2c1 [Compound 11, 2-(3,4-dihydroxyphenyl)-6-methoxy-4H-chromen-4-one] | > 60 | 1.43 | Active | – | –
COc1ccc(CCNC(=O)/C=C/c2ccc3c(c2)OCO3)cc1OC [Compound 13, (E)-3-(benzo[d] [1, 3]dioxol-5-yl)-N-(3,4-dimethoxyphenethyl)acrylamide] | – | 1.04 | Marginal active (active/marginally active threshold at LogCurvP = 1.25) | – | > 60
O=C(/C=C/c1ccc2c(c1)OCO2)NCCc1ccc(Cl)cc1 [Compound 14, (E)-3-(benzo[d] [1, 3]dioxol-5-yl)-N-(4-chlorophenethyl)acrylamide] | – | 0.85 | Marginal active (active/marginally active threshold at LogCurvP = 1.25) | – | > 60
O=C(/C=C/c1ccc2c(c1)OCO2)NCCCc1ccccc1 [Compound 15, (E)-3-(benzo[d] [1, 3]dioxol-5-yl)-N-(3-phenylpropyl)acrylamide] | – | 1.04 | Marginal active (active/marginally active threshold at LogCurvP = 1.25) | – | > 60
CN(C)CCCNC(=O)/C=C/c1ccc2c(c1)OCO2 [Compound 16, (E)-3-(benzo[d] [1, 3]dioxol-5-yl)-N-(3-(dimethylamino)propyl)acrylamide] | – | 0.85 | Marginal active (active/marginally active threshold at LogCurvP = 1.25) | – | > 60
COC(=O)COc1cccc2ccccc12 [Compound 17, Methyl 2-(naphthalen-1-yloxy)acetate] | > 60 | 1.04 | Marginal active (active/marginally active threshold at LogCurvP = 1.25) | – | –
O=C(O)COc1cccc2ccccc12 [Compound 18, 2-(naphthalen-1-yloxy)acetic acid] | > 60 | 1.04 | Marginal active (active/marginally active threshold at LogCurvP = 1.25) | – | –
COc1cc(/C=C/C(=O)CC(=O)/C=C/c2ccc(O)c(OC)c2)ccc1O [Curcumin, reference compound] | > 60 | 1.43 | Active | – | –
